Test results: ChEMBL document CHEMBL3044755, “5-Methyl-1,2,3-thiadiazoles synthesized via ugi reaction and their fungicidal and antiviral activities” (J Agric Food Chem, 2010)

Experiments:
Format in all cases: functional
Rhizoctonia solani = assay: Fungicidal activity against Rhizoctonia solani at 50 ug/ml by growth inhibition method; conditions: read-out: GI
How it was run: (§1)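 Mycelial growth inhibition on potato dextrose agar. The panel covered Alternaria solani, Botrytis cinerea, Cercospora arachidicola, C. beticola, Colletotrichum lagenarium, Fusarium oxysporum, Gibberella zeae, Puccinia triticina, Phytophthora infestans, Physalospora piricola, Pellicularia sasakii and Rhizoctonia solani.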

Puccinia triticina = assay: Fungicidal activity against Puccinia triticina at 50 ug/ml by growth inhibition method; conditions: read-out: GI; how it was run: as §1
Thanatephorus cucumeris = assay: Fungicidal activity against Thanatephorus cucumeris at 50 ug/ml by growth inhibition method; conditions: read-out: GI; how it was run: as §1
[1] = system: Botryosphaeria berengeriana; assay: Fungicidal activity against Botryosphaeria berengeriana at 50 ug/ml by growth inhibition method; conditions: read-out: GI; how it was run: as §1
Phytophthora infestans = assay: Fungicidal activity against Phytophthora infestans at 50 ug/ml by growth inhibition method; conditions: read-out: GI; how it was run: as §1
Fusarium graminearum = assay: Fungicidal activity against Fusarium graminearum at 50 ug/ml by growth inhibition method; conditions: read-out: GI; how it was run: as §1
Colletotrichum lagenaria = assay: Fungicidal activity against Colletotrichum lagenaria at 50 ug/ml by growth inhibition method; conditions: read-out: GI; how it was run: as §1
Cercospora beticola = assay: Fungicidal activity against Cercospora beticola at 50 ug/ml by growth inhibition method; conditions: read-out: GI; how it was run: as §1
Mycosphaerella arachidis = assay: Fungicidal activity against Mycosphaerella arachidis at 50 ug/ml by growth inhibition method; conditions: read-out: GI; how it was run: as §1
Alternaria solani = assay: Fungicidal activity against Alternaria solani at 50 ug/ml by growth inhibition method; conditions: read-out: GI; how it was run: as §1
Tobacco mosaic virus [2] = assay: In vitro antiviral activity against Tobacco mosaic virus (TMV) infected tobacco leaves at 100 ug/ml
Tobacco mosaic virus [3] = assay: In vitro antiviral activity against Tobacco mosaic virus (TMV) infected tobacco leaves at 500 ug/ml

SMILES | inhibition of growth at 50 µg/mL (Rhizoctonia solani) [%] | inhibition of growth at 50 µg/mL (Puccinia triticina) [%] | inhibition of growth at 50 µg/mL (Thanatephorus cucumeris) [%] | inhibition of growth at 50 µg/mL [1] [%] | inhibition of growth at 50 µg/mL (Phytophthora infestans) [%] | inhibition of growth at 50 µg/mL (Fusarium graminearum) [%] | inhibition of growth at 50 µg/mL (Colletotrichum lagenaria) [%] | inhibition of growth at 50 µg/mL (Cercospora beticola) [%] | inhibition of growth at 50 µg/mL (Mycosphaerella arachidis) [%] | inhibition of growth at 50 µg/mL (Alternaria solani) [%] | inhibition at 100 µg/mL (Tobacco mosaic virus [2]) [%] | inhibition at 500 µg/mL (Tobacco mosaic virus [3]) [%]
Cc1ccc(N(C(=O)c2nnsc2C)C(C(=O)NC2CCCCC2)c2ccccc2[N+](=O)[O-])cc1F (stereo not drawn) | 9 | 0 | 0 | 12 | 50 | 0 | 0 | 25 | 27 | 0 | 5 | 11
Cc1ccc(N(C(=O)c2nnsc2C)C(C(=O)NC(C)C)c2cccc([N+](=O)[O-])c2)cc1F (stereo not drawn) | 15 | 14 | 0 | 0 | 13 | 45 | 29 | 25 | 27 | 13 | 4 | 14
Cc1ccc(N(C(=O)c2nnsc2C)C(C(=O)NC(C)C)c2ccccc2[N+](=O)[O-])cc1F (stereo not drawn) | 2 | 0 | 39 | 19 | 0 | 27 | 14 | 25 | 0 | 0 | 11 | 24
Cc1ccc(N(C(=O)c2nnsc2C)C(C(=O)NC2CCCCC2)c2cccc(C(F)(F)F)c2)cc1F (stereo not drawn) | 22 | 0 | 13 | 0 | 25 | 14 | 29 | 25 | 27 | 25 | 35 | 72
Cc1ccc(N(C(=O)c2nnsc2C)C(C(=O)NC2CCCCC2)c2ccc(C(F)(F)F)cc2)cc1F (stereo not drawn) | 22 | 0 | 0 | 0 | 0 | 9 | 14 | 0 | 0 | 0 | 27 | 36
Cc1ccc(N(C(=O)c2nnsc2C)C(C(=O)NC2CCCCC2)c2ccccc2)cc1F (stereo not drawn) | 0 | 0 | 65 | 69 | 38 | 27 | 0 | 0 | 18 | 25 | 51 | 71
Cc1ccc(N(C(=O)c2nnsc2C)C(C(=O)NC(C)C)c2ccccc2O)cc1F (stereo not drawn) | 26 | 0 | 41 | 19 | 0 | 50 | 50 | 0 | 0 | 0 | 27 | 56
Cc1ccc(N(C(=O)c2nnsc2C)C(C(=O)NC2CCCCC2)c2ccc(O)cc2)cc1F (stereo not drawn) | 22 | 0 | 0 | 0 | 25 | 14 | 36 | 25 | 45 | 13 | 9 | 34
Cc1ccc(N(C(=O)c2nnsc2C)C(C(=O)NC2CCCCC2)c2ccccc2Cl)cc1F (stereo not drawn) | 22 | 0 | 0 | 0 | 25 | 45 | 0 | 0 | 0 | 0 | 16 | 53
Cc1ccc(C(C(=O)NC2CCCCC2)N(C(=O)c2nnsc2C)c2ccc(C)c(F)c2)cc1 (stereo not drawn) | 2 | 0 | 15 | 8 | 25 | 0 | 14 | 25 | 27 | 0 | 21 | 53
Cc1ccc(N(C(=O)c2nnsc2C)C(C(=O)NC(C)C)c2ccccc2Cl)cc1F (stereo not drawn) | 0 | 0 | 0 | 0 | 25 | 0 | 14 | 0 | 0 | 0 | 23 | 17
Cc1ccc(N(C(=O)c2nnsc2C)C(C(=O)NC2CCCCC2)c2ccccc2F)cc1F (stereo not drawn) | 59 | 0 | 0 | 0 | 50 | 73 | 57 | 25 | 55 | 63 | 33 | 58
Cc1ccc(N(C(=O)c2nnsc2C)C(C(=O)NC(C)C)c2cccc(Cl)c2)cc1F (stereo not drawn) | 22 | 0 | 4 | 0 | 0 | 0 | 0 | 13 | 0 | 0 | 32 | 66
Cc1ccc(N(C(=O)c2nnsc2C)C(C(=O)NC2CCCCC2)c2ccccc2C)cc1F (stereo not drawn) | 22 | 0 | 0 | 0 | 44 | 0 | 29 | 25 | 0 | 38 | 13 | 35
